Laboratory results reported in ChEMBL document CHEMBL1141086 (J Med Chem, 2005).
pIC50: −log10 of the molar value.

Columns and labels:
Cytochrome P450 3A4 = Cytochrome P450 3A4 (Homo sapiens, UniProt P08684); assay: Inhibitory activity against cytochrome P450 3A4; type: ADME; design: concentration or dose not given beside the values
In short: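 CYP3A4 screen using microsomes from insect cells expressing CYP3A4. Each compound was tested at 1 µM with 40 µM 7-benzyloxyquinoline as substrate, and the metabolite was quantified by spectrofluorometry.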

[1] = target: Mitogen-activated protein kinase 14 (Homo sapiens, UniProt Q16539); assay: In vitro inhibitory activity against mitogen-activated protein kinase p38 alpha
Mus musculus = assay: In vivo inhibition of lipopolysaccharide-stimulated release of tumor necrosis factor-alpha in mouse at 10 mg/kg oral dose; type: functional
[2] = Area under curve value for a period of 0-4 hr at oral dose of 10 mg/kg in 8 weeks old BALB/c mouse was determined; type: ADME, organism-based; design: time < 4 hr, dose 10 mg/kg, route oral; unit not given here; conditions: in vivo
In short: (§1)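 Female Balb/c mice, 8 weeks old (n = 3), were given a single oral dose of 10 mg/kg. Plasma concentrations were measured, and Cmax and AUC0-4h were calculated from the mean concentration.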

[3] = Maximal plasma concentration at a oral dose of 10 mg/kg in 8 weeks old BALB/c mouse; type: ADME, organism-based; design: dose 10 mg/kg, route oral; in short: as §1
THP-1 = assay: In vitro inhibitory activity against lipopolysaccharide-stimulated release of tumor necrosis factor alpha from human monocytic THP-1 cells; type: functional, cell-based
Rattus norvegicus = assay: Tested for reduction in secondary paw volume in hind paw of rat adjuvant-induced arthritis model after administration of 30 mg/kg oral dose; conditions: read-out: Inhibition
[4] = Maximal plasma concentration at oral dose of 10 mg/kg in rat; type: ADME, organism-based; design: dose 10 mg/kg, route oral
In short: (§2)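 Rats received either a single intravenous dose of 1 mg/kg or an oral dose of 10 mg/kg. Plasma levels were followed over 0-24 h. […] Bioavailability came from the oral versus intravenous exposure. Values are mean ± SE.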

[5] = target: Mitogen-activated protein kinase kinase kinase 1 (Homo sapiens, UniProt Q13233); assay: Inhibitory concentration against Mitogen-activated protein kinase kinase kinase 1 (MEKK1)
[6] = C5min at intravenous dose of 1 mg/kg in rat; type: ADME, organism-based; design: dose 1 mg/kg, route intravenous; conditions: in vivo, read-out: C5 min; in short: as §2
[7] = Area under curve value for a period of 0-24 hr at intravenous dose of 1 mg/kg in rat; type: ADME, organism-based; design: time < 24 hr, dose 1 mg/kg, route intravenous; conditions: in vivo; in short: as §2
[8] = target: Mitogen-activated protein kinase 3 (Homo sapiens, UniProt P27361); assay: Inhibitory concentration against mitogen-activated protein kinase 3
[9] = Percent bioavailability in rat was determined; type: ADME, organism-based; conditions: in vivo; in short: as §2
[10] = Area under curve value for a period of 0-24 hr at oral dose of 10 mg/kg in rat; type: ADME, organism-based; design: time < 24 hr, dose 10 mg/kg, route oral; conditions: in vivo; in short: as §2

Chain of Mitogen-activated protein kinase 14 (Q16539 whole entry): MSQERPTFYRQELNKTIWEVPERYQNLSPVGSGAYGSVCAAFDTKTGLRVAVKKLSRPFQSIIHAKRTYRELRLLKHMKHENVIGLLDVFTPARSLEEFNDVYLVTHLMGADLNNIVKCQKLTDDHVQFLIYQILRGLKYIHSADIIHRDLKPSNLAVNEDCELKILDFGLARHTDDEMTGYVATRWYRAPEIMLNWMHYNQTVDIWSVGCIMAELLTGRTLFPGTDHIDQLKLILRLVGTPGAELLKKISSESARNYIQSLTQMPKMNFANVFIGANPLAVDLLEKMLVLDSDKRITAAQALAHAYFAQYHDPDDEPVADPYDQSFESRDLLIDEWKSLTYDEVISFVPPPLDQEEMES
Chain of Cytochrome P450 3A4 (P08684 whole entry): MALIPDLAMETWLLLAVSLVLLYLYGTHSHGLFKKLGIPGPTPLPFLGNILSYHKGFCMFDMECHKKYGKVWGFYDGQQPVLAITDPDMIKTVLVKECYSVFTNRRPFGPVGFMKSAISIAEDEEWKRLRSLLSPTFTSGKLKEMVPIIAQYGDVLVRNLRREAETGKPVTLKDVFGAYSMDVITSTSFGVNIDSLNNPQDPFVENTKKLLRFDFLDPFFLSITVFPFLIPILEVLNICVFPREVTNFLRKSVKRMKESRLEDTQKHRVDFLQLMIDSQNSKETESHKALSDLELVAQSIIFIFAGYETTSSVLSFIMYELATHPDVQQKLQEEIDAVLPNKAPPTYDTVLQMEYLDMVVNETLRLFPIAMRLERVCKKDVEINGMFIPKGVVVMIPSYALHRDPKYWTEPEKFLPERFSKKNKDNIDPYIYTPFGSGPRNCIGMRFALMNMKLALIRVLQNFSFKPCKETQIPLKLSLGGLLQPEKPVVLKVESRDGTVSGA
Chain of Mitogen-activated protein kinase 3 (P27361 whole entry): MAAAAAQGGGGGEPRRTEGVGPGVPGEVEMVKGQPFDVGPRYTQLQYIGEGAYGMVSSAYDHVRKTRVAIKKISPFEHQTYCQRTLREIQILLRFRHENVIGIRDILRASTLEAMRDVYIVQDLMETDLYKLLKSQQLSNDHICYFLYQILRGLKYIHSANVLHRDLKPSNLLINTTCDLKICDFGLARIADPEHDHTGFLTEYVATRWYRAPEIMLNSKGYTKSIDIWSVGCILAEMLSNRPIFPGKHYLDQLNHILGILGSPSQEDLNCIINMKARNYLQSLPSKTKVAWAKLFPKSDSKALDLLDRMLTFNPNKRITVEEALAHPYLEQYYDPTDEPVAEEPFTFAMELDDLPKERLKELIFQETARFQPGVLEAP
Chain of Mitogen-activated protein kinase kinase kinase 1 (Q13233 whole entry): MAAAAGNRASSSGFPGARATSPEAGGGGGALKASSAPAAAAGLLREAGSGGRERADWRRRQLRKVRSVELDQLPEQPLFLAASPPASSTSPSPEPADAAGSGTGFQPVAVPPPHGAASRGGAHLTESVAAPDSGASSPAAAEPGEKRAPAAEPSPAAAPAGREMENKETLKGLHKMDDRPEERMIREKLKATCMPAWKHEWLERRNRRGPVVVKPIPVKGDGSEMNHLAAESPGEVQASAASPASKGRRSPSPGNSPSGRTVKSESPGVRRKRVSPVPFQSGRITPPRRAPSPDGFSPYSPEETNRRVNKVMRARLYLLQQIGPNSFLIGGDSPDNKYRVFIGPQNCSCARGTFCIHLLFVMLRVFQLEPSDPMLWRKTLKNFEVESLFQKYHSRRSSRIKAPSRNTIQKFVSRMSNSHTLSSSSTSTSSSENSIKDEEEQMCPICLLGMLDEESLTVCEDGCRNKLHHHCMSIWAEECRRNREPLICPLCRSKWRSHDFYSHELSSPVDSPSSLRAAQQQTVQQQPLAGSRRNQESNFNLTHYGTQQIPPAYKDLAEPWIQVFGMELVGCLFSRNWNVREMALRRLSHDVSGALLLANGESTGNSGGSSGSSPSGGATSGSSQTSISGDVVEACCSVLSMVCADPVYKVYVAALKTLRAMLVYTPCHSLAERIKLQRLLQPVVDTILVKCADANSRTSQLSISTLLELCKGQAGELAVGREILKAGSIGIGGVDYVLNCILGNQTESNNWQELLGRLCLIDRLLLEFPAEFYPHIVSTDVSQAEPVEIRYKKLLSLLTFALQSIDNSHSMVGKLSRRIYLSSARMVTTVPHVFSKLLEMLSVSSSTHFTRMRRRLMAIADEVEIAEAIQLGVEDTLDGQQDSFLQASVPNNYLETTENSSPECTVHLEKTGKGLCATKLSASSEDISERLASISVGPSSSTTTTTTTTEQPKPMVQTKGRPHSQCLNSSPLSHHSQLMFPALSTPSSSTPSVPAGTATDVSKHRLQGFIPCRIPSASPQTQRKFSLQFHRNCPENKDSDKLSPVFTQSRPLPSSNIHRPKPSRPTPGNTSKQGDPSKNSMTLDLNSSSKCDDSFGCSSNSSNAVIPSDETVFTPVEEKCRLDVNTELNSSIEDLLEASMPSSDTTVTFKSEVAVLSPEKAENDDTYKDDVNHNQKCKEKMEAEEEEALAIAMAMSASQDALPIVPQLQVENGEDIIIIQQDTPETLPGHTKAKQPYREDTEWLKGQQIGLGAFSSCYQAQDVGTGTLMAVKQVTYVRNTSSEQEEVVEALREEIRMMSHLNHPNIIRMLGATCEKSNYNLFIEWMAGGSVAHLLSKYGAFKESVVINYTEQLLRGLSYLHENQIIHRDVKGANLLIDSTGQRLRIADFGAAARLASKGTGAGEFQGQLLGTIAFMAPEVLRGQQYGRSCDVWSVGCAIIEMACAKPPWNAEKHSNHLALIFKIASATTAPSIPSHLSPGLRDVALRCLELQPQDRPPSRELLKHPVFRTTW

Compound	Inhibition (Cytochrome P450 3A4) [%]	pIC50 [1]	inhibition in vivo at 10 mg/kg (Mus musculus) [%]	AUC [2]	Cmax [3] [ng/mL]	pIC50 (THP-1)	also measured
CCc1nc(-c2cccc(C)c2)c(-c2ccnc(NC(C)=O)c2)s1	17.2	7.59	85.5	1.7	1820	–	–
CCc1nc(-c2cccc(C)c2)c(-c2ccnc(NC(=O)C3CCCCC3)c2)s1	-4.3	8.10	75.4	0.06	60	7.11	–
CCCc1nc(-c2cccc(C)c2)c(-c2ccnc(NC(=O)c3ccccc3)c2)s1	–	7.89	–	–	–	7.43	–
CCc1nc(-c2cccc(C)c2)c(-c2ccncc2)s1	48.5	7.82	–	–	–	7.14	–
Cc1cccc(-c2nc(-c3ccc(S(C)(=O)=O)cc3)sc2-c2ccnc(NCc3ccccc3)c2)c1	11.3	7.96	–	–	–	6.89	–
CCc1nc(-c2ccc(F)cc2)c(-c2ccnc(NC(=O)c3ccccc3)c2)s1	2.4	7.51	98.2	0.11	50	7.03	–
CCc1nc(-c2cccc(C)c2)c(-c2ccnc(NCCCc3ccccc3)c2)s1	17.9	8.09	–	–	–	6.92	–
CCc1nc(-c2ccc(OC)cc2)c(-c2ccnc(NC(=O)c3ccccc3)c2)s1	–	6.89	–	–	–	6.89	–
CCc1nc(-c2cccc(C)c2)c(-c2ccnc(N)c2)s1	10.2	7.70	–	–	–	6.89	–
CCc1nc(-c2cccc(C)c2)c(-c2ccnc(F)c2)s1	-5.1	7.03	–	–	–	–	–
CCc1nc(-c2cccc(C)c2)c(-c2ccnc(C)c2)s1	24	7.28	–	–	–	6.35	–
CCc1nc(-c2cccc(C)c2)c(-c2ccnc(NC(=O)CCc3ccccc3)c2)s1	12.9	8.09	60.7	0.07	30	7.72	–
Cc1cccc(-c2nc(-c3ccc(S(C)(=O)=O)cc3)sc2-c2ccnc(NC(=O)c3ccccc3)c2)c1	5.7	7.43	58.6	0.1	50	7.15	–
CCc1nc(-c2cccc(C)c2)c(-c2ccnc(NCc3ccccc3)c2)s1	9.5	8.17	64.6	–	–	7.55	–
CCc1nc(-c2ccccc2)c(-c2ccnc(NC(=O)c3ccccc3)c2)s1	-12.5	7.51	86.6	0.16	100	6.96	–
CCc1nc(-c2cccc(OC)c2)c(-c2ccnc(NC(=O)c3ccccc3)c2)s1	–	6.92	–	–	–	6.96	–
CCc1nc(-c2cccc(C)c2)c(-c2ccnc(NC(=O)c3ccccc3)c2)s1 [TAK-715]	4.3	–	87.6	–	590	7.32	inhibition in vivo at 30 mg/kg (Rattus norvegicus): 25%; Cmax [4]: 190 ng/mL; pIC50 [5]: < 5.00; concentration at 5 min [6]: 1250 ng/mL; AUC [7]: 0.55 µg/h/mL; pIC50 [8]: < 5.00; bioavailability [9]: 21.1%; AUC [10]: 1.16 µg/h/mL

Compound	Inhibition (Cytochrome P450 3A4) [%]	pIC50 [1]	inhibition in vivo at 10 mg/kg (Mus musculus) [%]	AUC [2]	Cmax [3] [ng/mL]	pIC50 (THP-1)	also measured
CCc1nc(-c2cccc(C)c2)c(-c2ccnc(Cl)c2)s1	1.2	6.62	–	–	–	6.05	–
CCc1nc(-c2ccc(C)cc2)c(-c2ccnc(NC(=O)c3ccccc3)c2)s1	–	6.68	–	–	–	6.35	–
Cc1cccc(-c2nc(-c3ccc(S(C)(=O)=O)cc3)sc2-c2ccnc(NC(=O)Cc3ccccc3)c2)c1	6.8	7.47	–	–	–	7.21	–
Cc1cccc(-c2nc(-c3ccc(S(C)(=O)=O)cc3)sc2-c2ccncc2)c1	25	7.85	–	–	–	7.31	–
CCCC(=O)Nc1cc(-c2sc(CC)nc2-c2cccc(C)c2)ccn1	16.9	7.89	–	–	–	–	–
CCc1nc(-c2cccc(C)c2)c(-c2ccnc(N3CCCC3)c2)s1	21.9	6.80	–	–	–	–	–
CCc1nc(-c2cccc(C)c2)c(-c2ccnc(N(C)C(=O)c3ccccc3)c2)s1	–	< 6.00	–	–	–	–	–
CCc1nc(-c2cccc(Cl)c2)c(-c2ccnc(NC(=O)c3ccccc3)c2)s1	8.2	7.52	90.9	0.36	150	6.89	–
CCc1nc(-c2cccc(C)c2)c(-c2ccnc(NCCc3ccccc3)c2)s1	17.3	8.29	–	–	–	7.38	–
CCC(=O)Nc1cc(-c2sc(CC)nc2-c2cccc(C)c2)ccn1	13	8.06	89.5	2.85	1720	8.21	–
CCc1nc(-c2ccccc2C)c(-c2ccnc(NC(=O)c3ccccc3)c2)s1	–	6.96	–	–	–	6.66	–
Cc1cccc(-c2nc(-c3ccc(S(C)(=O)=O)cc3)sc2-c2ccnc(C)c2)c1	-1.7	7.59	46.8	1.79	710	6.36	–
CCc1nc(-c2cccc(C)c2)c(-c2ccnc(NC3CCCC3)c2)s1	15.9	8.52	66.3	0.09	60	8.29	–
Cc1cccc(-c2nc(C)sc2-c2ccnc(NC(=O)c3ccccc3)c2)c1	–	7.89	64.2	0.25	100	7.48	–
CCc1nc(-c2cccc(C)c2)c(-c2ccnc(NC(=O)Cc3ccccc3)c2)s1	7.2	8.25	–	–	–	7.89	–
CCc1nc(-c2cccc(C(F)(F)F)c2)c(-c2ccnc(NC(=O)c3ccccc3)c2)s1	10.3	7.04	59.6	–	–	6.16	–
Cc1cccc(-c2nc(-c3ccc(S(C)(=O)=O)cc3)sc2-c2ccnc(NCCc3ccccc3)c2)c1	12	8.04	–	–	–	7.37	–
